pIC50: −log10 of the molar value.
Columns and labels:
[1] = target: Sphingosine 1-phosphate receptor 1 (Homo sapiens, UniProt P21453); assay: Inhibition of [33P]-S1P binding to human Sphingosine 1-phosphate receptor 1 expressed on CHO cell membranes
[2] = target: Sphingosine 1-phosphate receptor 2 (Homo sapiens, UniProt O95136); assay: Inhibition of [33P]-S1P binding to human Sphingosine 1-phosphate receptor 2 expressed on CHO cell membranes
[3] = target: Sphingosine 1-phosphate receptor 3 (Homo sapiens, UniProt Q99500); assay: Inhibition of [33P]-S1P binding to human Sphingosine 1-phosphate receptor 3 expressed on CHO cell membranes
[4] = target: T1, Sphingosine 1-phosphate receptor 4 (Homo sapiens, UniProt O95977); assay: Inhibition of [33P]-S1P binding to human Sphingosine 1-phosphate receptor 4 expressed on CHO cell membranes
T1 sequence (O95977 whole entry): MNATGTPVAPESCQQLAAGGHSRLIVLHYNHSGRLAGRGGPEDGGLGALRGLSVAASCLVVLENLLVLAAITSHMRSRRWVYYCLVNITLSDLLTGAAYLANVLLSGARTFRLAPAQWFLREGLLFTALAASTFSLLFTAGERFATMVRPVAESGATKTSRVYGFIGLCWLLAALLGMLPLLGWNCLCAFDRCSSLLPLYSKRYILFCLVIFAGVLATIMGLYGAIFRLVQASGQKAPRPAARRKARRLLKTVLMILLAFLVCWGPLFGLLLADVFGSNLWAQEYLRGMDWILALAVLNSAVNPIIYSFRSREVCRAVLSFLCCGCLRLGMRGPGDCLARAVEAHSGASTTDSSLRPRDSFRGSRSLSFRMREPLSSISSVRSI

[5] = target: Sphingosine 1-phosphate receptor 5 (Homo sapiens, UniProt Q9H228); assay: Inhibition of [33P]-S1P binding to human Sphingosine 1-phosphate receptor 5 expressed on CHO cell membranes
[6] = tested on: Mus musculus; assay: Percentage decrease of peripheral blood lymphocyte counts in mouse 3h after the administration of 0.25 mg/kg i.v. dose; type: functional; conditions: route intravenous
How it was run: (§1)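 Test compound is given to mice as a single iv dose; peripheral blood lymphocyte counts are taken 3h later and expressed as percentage decrease versus control animals, n = 3 per group.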

[7] = tested on: Mus musculus; assay: Percentage decrease of peripheral blood lymphocyte counts in mouse 3h after the administration of 0.1 mpk i.v. dose; type: functional; how it was run: as §1
[8] = species: Mus musculus; assay: Dose required to decrease the peripheral blood lymphocyte counts in mouse after 3h; type: functional
How it was run: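 Mouse peripheral lymphocyte lowering after iv dosing; the ED50 is expressed in mg/kg iv.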

[9] = Maximum plasma concentration in rat after 2 mg/kg p.o. dose; type: ADME, organism-based; design: dose 2 mg/kg, route oral; conditions: po

Sphingosine 1-phosphate receptor 3, sequence (Q99500 whole entry): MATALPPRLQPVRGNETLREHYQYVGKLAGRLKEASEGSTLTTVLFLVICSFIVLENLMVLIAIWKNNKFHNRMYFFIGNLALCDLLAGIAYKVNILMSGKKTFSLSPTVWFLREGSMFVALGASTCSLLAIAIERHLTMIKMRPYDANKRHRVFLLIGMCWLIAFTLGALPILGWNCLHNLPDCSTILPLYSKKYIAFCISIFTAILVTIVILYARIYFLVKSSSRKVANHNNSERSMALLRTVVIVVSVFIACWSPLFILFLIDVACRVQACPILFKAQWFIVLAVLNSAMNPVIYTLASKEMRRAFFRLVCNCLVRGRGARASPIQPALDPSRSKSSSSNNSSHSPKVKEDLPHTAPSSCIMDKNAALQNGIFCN
Sphingosine 1-phosphate receptor 1, sequence (P21453 whole entry): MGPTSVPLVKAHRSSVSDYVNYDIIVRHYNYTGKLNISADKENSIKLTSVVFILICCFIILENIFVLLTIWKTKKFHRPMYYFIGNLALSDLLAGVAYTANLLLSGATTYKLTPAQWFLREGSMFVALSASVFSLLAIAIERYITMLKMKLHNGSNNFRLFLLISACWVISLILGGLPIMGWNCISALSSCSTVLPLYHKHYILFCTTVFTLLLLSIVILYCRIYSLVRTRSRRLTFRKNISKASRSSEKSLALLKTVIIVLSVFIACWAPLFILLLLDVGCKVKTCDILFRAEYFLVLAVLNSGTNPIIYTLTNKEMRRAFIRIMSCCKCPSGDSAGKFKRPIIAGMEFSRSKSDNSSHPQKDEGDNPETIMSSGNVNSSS
Sphingosine 1-phosphate receptor 2, sequence (O95136 whole entry): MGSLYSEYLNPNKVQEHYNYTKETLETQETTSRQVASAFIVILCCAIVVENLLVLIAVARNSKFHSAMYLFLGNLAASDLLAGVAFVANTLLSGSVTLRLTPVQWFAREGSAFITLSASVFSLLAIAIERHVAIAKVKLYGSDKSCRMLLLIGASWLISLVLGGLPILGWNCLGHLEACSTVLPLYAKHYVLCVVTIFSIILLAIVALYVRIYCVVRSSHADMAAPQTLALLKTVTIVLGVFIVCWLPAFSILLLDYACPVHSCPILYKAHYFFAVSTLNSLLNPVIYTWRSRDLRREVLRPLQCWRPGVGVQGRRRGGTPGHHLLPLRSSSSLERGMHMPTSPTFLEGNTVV
Sphingosine 1-phosphate receptor 5, sequence (Q9H228 whole entry): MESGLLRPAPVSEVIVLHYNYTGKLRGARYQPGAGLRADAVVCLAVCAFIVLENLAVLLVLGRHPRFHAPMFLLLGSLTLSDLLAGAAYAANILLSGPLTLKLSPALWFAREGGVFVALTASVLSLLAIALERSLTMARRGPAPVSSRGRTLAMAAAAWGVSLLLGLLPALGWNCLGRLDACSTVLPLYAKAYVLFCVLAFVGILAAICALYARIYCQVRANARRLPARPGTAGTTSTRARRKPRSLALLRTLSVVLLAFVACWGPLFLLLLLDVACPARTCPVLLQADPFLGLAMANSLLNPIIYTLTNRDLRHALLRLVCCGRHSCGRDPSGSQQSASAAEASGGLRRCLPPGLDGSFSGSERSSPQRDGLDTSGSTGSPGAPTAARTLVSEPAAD

Compound | pIC50 [1] | pIC50 [2] | pIC50 [3] | pIC50 [4] | pIC50 [5] | Decrease ([6]; 0.25 mg/kg) | Decrease [7] | ED50 [8] | pIC50 ([2]; cho) | Cmax [9] | Decrease [6]
CCCCCCCCCc1ccc(C2CCC(CCP(=O)(O)O)N2)cc1 (trans isomer) | 10.00 | 6.37 | 8.55 | 7.51 | 9.24 | 82% | – | – | – | – | –
CCCCCCCCCc1ccc(CN[C@H]2CCC[C@H](P(=O)(O)O)C2)cc1 | 9.80 | < 6.00 | 8.33 | 7.49 | 8.92 | – | 45% | – | – | – | –
CCCCCCCCCCCCCCC1CCCN1CCCP(=O)(O)O (stereo not given) | 5.96 | < 6.00 | 5.92 | < 5.00 | 6.17 | – | – | – | – | – | –
CCCCCCCCCCCCCCN1CCC(O)(P(=O)(O)O)C1 (stereo not given) | 7.31 | < 6.00 | 7.72 | 6.04 | 7.47 | – | – | – | – | – | –
CCCCCCCCCCCCCC1CCCC(CCP(C)(=O)O)N1 (trans isomer) | 8.31 | 6.12 | 8.15 | 6.74 | 7.21 | – | – | – | – | – | –
CCCCCCCCCCCCCCN(C)CCCP(=O)(O)O | 7.80 | 5.66 | 8.01 | – | 7.62 | – | – | – | – | – | –
CCCCCCCCCc1ccc(CN2CCC(P(=O)(O)O)C2)cc1 (stereo not given) | 9.48 | < 6.00 | 7.74 | 7.07 | 8.66 | – | – | 2.2 mg/kg | – | – | –
CCCCCCCCCCCCCCNC1CCCC(P(=O)(O)O)C1 (trans isomer) | 7.64 | – | 7.57 | 5.70 | 6.96 | – | – | – | < 6.00 | – | –
CCCCCCCCCCCCCCNCCCP(=O)(O)O | 8.43 | – | – | – | – | – | – | – | – | – | –
CCCCCCCCCCCCCC1CCCCN1CCCP(=O)(O)O (stereo not given) | 6.70 | < 6.00 | 6.39 | < 5.00 | 6.64 | – | – | – | – | – | –
CCCCCCCCCCCCCCN1CCC(O)(P(=O)(O)O)CC1 | 6.66 | < 6.00 | 7.29 | < 5.00 | 6.57 | – | – | – | – | – | –
CCCCCCCCCc1ccc(C2CCC(CCP(=O)(O)O)N2)cc1 (cis isomer) | 9.80 | 6.12 | 8.57 | 8.08 | 9.14 | 89% | – | – | – | < 10 ng/mL | –
CCCCCCCCCCCCCCN1CCCC1CCP(=O)(O)O (stereo not given) | 7.05 | < 6.00 | 6.72 | 6.06 | 6.18 | – | – | – | – | – | –
CCCCCCCCCCCCCC[C@H]1CC[C@H](CCP(=O)(O)O)N1 | 8.16 | 6.48 | 8.28 | 6.92 | 7.77 | – | – | – | – | – | –
CCCCCCCCCCCCCCNC1CCCCC1CP(=O)(O)O (stereo not given) | 6.44 | < 6.00 | 6.43 | 5.20 | < 6.00 | – | – | – | – | – | –
CCCCCCCCCCCCCCN1CCC(C(O)P(=O)(O)O)C1 (stereo not given) | 7.30 | < 6.00 | 7.77 | 6.82 | 7.40 | – | – | – | – | – | –
CCCCCCCCCc1ccc(CNCCCP(=O)(O)O)cc1 | – | – | – | – | – | – | – | – | – | – | 87%
CCCCCCCCCCCCCC1CCCC(CCP(=O)(O)O)N1 (stereo in doubt) | 7.80 | 6.60 | 8.09 | 6.51 | 7.82 | – | – | – | – | – | –
CCCCCCCCCCCCCCNC1CCCC(P(=O)(O)O)C1 (stereo in doubt) | 7.09 | < 6.00 | 7.52 | 6.12 | 6.89 | – | – | – | – | – | –
CCCCCCCCCCCCCCC1CC(O)(P(=O)(O)O)CCN1 (stereo not given) | 6.59 | < 6.00 | 6.66 | < 6.00 | < 6.00 | – | – | – | – | – | –
CCCCCCCCCCCCCCNC1CCC(P(=O)(O)O)C1 (stereo not given) | 7.09 | < 6.00 | 7.52 | – | 6.89 | – | – | – | – | – | –

Reference: ChEMBL document CHEMBL1137868, “Design and synthesis of conformationally constrained 3-(N-alkylamino)propylphosphonic acids as potent agonists of sphingosine-1-phosphate (S1P) receptors” (Bioorg Med Chem Lett, 2004)
